Experimental data pooled from the literature.
Compare with care: the assays were run in different laboratories.
Read-out: enzyme activity
Mode: inhibitor
INSR: Insulin receptor (INSR, Homo sapiens, UniProt P06213)
INSR phosphorylated: Insulin receptor, phosphorylated (INSR, Homo sapiens, UniProt P06213)

| SMILES | target | assay | setting | remaining activity [%] |
| --- | --- | --- | --- | --- |
| CC(C)(O)[C@H]1CC[C@H](Nc2ccc3ncc(-c4cccc(C(F)(F)F)c4)n3n2)CC1 | INSR |  | 1 µM | 102 |
| Cc1sc(C(=O)NC2COC2)cc1-n1cc(NC(=O)Nc2c(F)cccc2Cl)cn1 | INSR |  | 10 µM | 85.5 |
| COc1cc(Nc2cnc(C#N)c(O[C@H](C)CN(C)C)n2)ncc1-c1cnn(C)c1 | INSR | radiometric | 1 µM | 98 |
| Oc1cccc(-c2nc(N3CCOCC3)c3oc4ncccc4c3n2)c1 | INSR |  | 10 µM | 80 |
| CCN(CC)c1ccc(C2=NNC(=O)CC2C)cc1[N+](=O)[O-] (stereo not drawn) | INSR |  | 10 µM | 94 |
| COc1cc(Cl)c(C(=O)N[C@@H](CN[C@H]2CC[C@@H](N)CC2)Cc2ccc(C#N)cc2)cc1-c1ccc(CN[C@H](C)c2ccc(C)cc2)o1 | INSR phosphorylated |  | 1 µM | 100 |
| CC(C)(C)C(=O)c1sc(NC2CCCCC2)nc1N | INSR |  | 10 µM | 93 |
| CC(C)(C)c1nc(-c2cccc(NS(=O)(=O)c3c(F)cccc3F)c2F)c(-c2ccnc(N)n2)s1 | INSR | radiometric | 1 µM | 108 |
| FC(F)c1nc2ccccc2n1-c1nc(N2CCOCC2)nc(N2CCOCC2)n1 | INSR |  | 10 µM | 104 |
| CCCOc1ccc(OC)c(F)c1C(=O)c1ccc(C(=O)N[C@@H]2CNC[C@H]2NC(=O)c2ccc3[nH]ncc3c2)cc1 | INSR phosphorylated |  | 10 µM | 98 |
| Cc1cnc(NC2CCOCC2)nc1-n1cnc(C(=O)NC(CN)c2cc(F)cc(Cl)c2)c1 (stereo not drawn) | INSR phosphorylated | radiometric | 1 µM | 104 |
| Cc1[nH]c(/C=C2\C(=O)Nc3ccc(F)cc32)c(C)c1C(=O)N[C@H]1CCN(C(=O)N(C)C)C1 | INSR |  | 1 µM | 87 |
